Assay results gathered from unrelated publications.
ST14: Suppressor of tumorigenicity 14 protein (ST14, Homo sapiens, UniProt Q9Y5Y6)
CDK2 with cyclin A2: Cyclin-dependent kinase 2, with cyclin A2 (CDK2, Homo sapiens, UniProt P24941)

SMILES | target | read-out | mode | method | concentration | quantity | result
N=C(N)NCCC[C@H](NC(=O)[C@@H](NC(=O)[C@H](Cc1cscn1)NC(=O)CCc1ccccc1)C(c1ccccc1)c1ccccc1)C(=O)c1nc2ccccc2s1 | ST14 | enzyme activity | inhibitor | – | 0.1 µM | remaining activity | 76%
COc1cc(-c2cncc3c2CN(C)Cc2cc(N4CCNCC4)ccc2-3)cc(OC)c1OC | Serine/threonine-protein kinase D3 (PRKD3, Homo sapiens, UniProt O94806) | enzyme activity | inhibitor | – | 1 µM | remaining activity | 92%
CC(=O)Nc1c(N)nc(SCC(=O)NN)[nH]c1=O | CDK2 with cyclin A2 | enzyme activity | inhibitor | – | 1 µM | inhibition | 73%
N=C(N)NCCC[C@H](NC(=O)[C@@H](NC(=O)[C@H](Cc1cscn1)NC(=O)CCc1ccccc1)c1ccccc1)C(=O)c1nc2ccccc2s1 | ST14 | enzyme activity | inhibitor | – | 0.1 µM | remaining activity | 33%
Cc1cc([C@@H](C)Nc2ccccc2C(=O)O)c2nc(N3CCC(F)(F)CC3)c(C#N)c(=O)n2c1 | Mitogen-activated protein kinase 10 (MAPK10, Homo sapiens, UniProt P53779) | binding | – | competition with immobilised ligand | 1 µM | remaining binding | 100%
CNC(=O)c1cc(Oc2ccc(NC(=O)Nc3ccc(Cl)c(C(F)(F)F)c3)cc2)ccn1 | CDK2 with cyclin A2 | enzyme activity | inhibitor | – | 20 nM | inhibition | 43.1%
C=CC(=O)N1CCC(COCC(=O)N2CCN(c3nc(-c4cnc(N)nc4C(F)F)nc(N4CCOC[C@@H]4C)n3)CC2)CC1 | ALK tyrosine kinase receptor (ALK, Homo sapiens, UniProt Q9UM73, L1196M) | binding | – | competition with immobilised ligand | 1 µM | remaining binding | 77%
N=C(N)NCCC[C@H](NC(=O)[C@H](Cc1ccc(C(=O)c2ccccc2)cc1)NC(=O)[C@H](Cc1cscn1)NC(=O)CCc1ccccc1)C(=O)c1nc2ccccc2s1 | ST14 | enzyme activity | inhibitor | – | 0.1 µM | remaining activity | 89%
CNc1ncc2c(/C=C/C(=O)N3CCC(OC)CC3)nn(Cc3cccc(C(F)(F)F)c3)c2n1 | Serine/threonine-protein kinase VRK1 (VRK1, Homo sapiens, UniProt Q99986) | enzyme activity | inhibitor | radiometric | 1 µM | remaining activity | 100%
